Laboratory results as given in ChEMBL document CHEMBL5678799 (Biochem J, 2009).
Active and inactive are the calls of the source. The rule behind the calls is not given here.

Key:
[1] = target: Ribosomal protein S6 kinase alpha-1 (Homo sapiens) (UniProt Q15418); test: Inhibition of recombinant human N-terminal His6-tagged RSK1 (1 to 735 residues) expressed in baculovirus infected Sf21 cells assessed as remaining activity at 10 uM using KKLNRTLSVA as substrate incubated for 30 mins in presence of [gamma-33P]ATP by filter binding assay relative to control
Sequence of Ribosomal protein S6 kinase alpha-1 (Homo sapiens) (Q15418 whole entry, the tested form may be a part): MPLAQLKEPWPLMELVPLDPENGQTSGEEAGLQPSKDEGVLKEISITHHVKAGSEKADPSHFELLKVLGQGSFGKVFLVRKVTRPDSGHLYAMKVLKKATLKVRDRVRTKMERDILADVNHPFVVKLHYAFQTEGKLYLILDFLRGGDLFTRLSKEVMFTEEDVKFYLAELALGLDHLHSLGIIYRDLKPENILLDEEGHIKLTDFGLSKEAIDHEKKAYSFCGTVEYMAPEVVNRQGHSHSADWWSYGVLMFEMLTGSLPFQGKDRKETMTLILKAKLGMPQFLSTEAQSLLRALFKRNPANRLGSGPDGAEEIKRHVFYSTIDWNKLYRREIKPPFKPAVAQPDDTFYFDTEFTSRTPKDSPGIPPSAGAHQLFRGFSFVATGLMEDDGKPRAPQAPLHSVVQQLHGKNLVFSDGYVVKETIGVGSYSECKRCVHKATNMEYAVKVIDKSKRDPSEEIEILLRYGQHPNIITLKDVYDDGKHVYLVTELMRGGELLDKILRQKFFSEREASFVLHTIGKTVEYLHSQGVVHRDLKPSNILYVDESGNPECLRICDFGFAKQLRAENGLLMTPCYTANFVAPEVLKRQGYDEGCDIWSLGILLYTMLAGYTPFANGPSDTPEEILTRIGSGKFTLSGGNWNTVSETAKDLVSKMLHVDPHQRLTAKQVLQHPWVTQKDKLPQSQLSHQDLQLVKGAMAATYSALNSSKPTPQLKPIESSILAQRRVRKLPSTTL

[2] = target: Dual specificity mitogen-activated protein kinase kinase 1 (Homo sapiens) (UniProt Q02750); test: Inhibition of recombinant human MKK1 (2 to 393 residues) expressed in Escherichia coli at 10 uM using MBP as substrate incubated for 30 mins in presence of [gamma-33P]ATP by filter binding method relative to control
Sequence of Dual specificity mitogen-activated protein kinase kinase 1 (Homo sapiens) (Q02750 whole entry, the tested form may be a part): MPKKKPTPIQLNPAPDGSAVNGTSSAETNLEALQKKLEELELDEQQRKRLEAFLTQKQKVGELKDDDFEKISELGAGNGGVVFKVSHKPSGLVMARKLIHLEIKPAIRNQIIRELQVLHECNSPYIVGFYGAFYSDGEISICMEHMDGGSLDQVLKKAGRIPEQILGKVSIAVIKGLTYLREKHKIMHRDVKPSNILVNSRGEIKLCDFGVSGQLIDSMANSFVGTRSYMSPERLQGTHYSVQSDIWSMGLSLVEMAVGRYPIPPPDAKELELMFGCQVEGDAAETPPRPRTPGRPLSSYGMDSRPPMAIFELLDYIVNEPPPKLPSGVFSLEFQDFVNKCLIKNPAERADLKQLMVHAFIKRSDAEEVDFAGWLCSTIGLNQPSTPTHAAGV
How it was run: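 Kinase panel run robotically at 21 °C for 30 min, linear in time and enzyme. […] Compound tested at 1 or 10 µM. Activity given as percentage of incubations without compound, mean of triplicates ± S.D.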

[3] = target: SRSF protein kinase 1 (Homo sapiens) (UniProt Q96SB4); test: Inhibition of recombinant human N-terminal GST-tagged SRPK1 (2 to 654 residues) expressed in Escherichia coli assessed as remaining activity at 10 uM using RSRSRSRSRSRSRSR as substrate incubated for 30 mins in presence of [gamma-33P]ATP by filter binding assay relative to control
How it was run: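 Incubation was 30 min at room temperature (21 °C) under conditions linear with time and enzyme amount. Activity is reported as percent of control lacking compound, triplicate mean ± S.D.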

mTORC1 (Homo sapiens) [4] = target: T1, mTORC1 (Homo sapiens) (UniProt P42345+Q8N122+Q9BVC4); conditions: HEK293, dose 30.0 nM, time 30.0 min
[5] = target: Serine/threonine-protein kinase D1 (Homo sapiens) (UniProt Q15139); test: Inhibition of recombinant human N-terminal His6-tagged PKD1 (2 to 912 residues) expressed in baculovirus infected Sf21 cells assessed as remaining activity at 1 uM using KKLNRTLSVA as substrate incubated for 30 mins in presence of [gamma-33P]ATP by filter binding method relative to control
Sequence of Serine/threonine-protein kinase D1 (Homo sapiens) (Q15139 whole entry, looked up, the tested form may be a part): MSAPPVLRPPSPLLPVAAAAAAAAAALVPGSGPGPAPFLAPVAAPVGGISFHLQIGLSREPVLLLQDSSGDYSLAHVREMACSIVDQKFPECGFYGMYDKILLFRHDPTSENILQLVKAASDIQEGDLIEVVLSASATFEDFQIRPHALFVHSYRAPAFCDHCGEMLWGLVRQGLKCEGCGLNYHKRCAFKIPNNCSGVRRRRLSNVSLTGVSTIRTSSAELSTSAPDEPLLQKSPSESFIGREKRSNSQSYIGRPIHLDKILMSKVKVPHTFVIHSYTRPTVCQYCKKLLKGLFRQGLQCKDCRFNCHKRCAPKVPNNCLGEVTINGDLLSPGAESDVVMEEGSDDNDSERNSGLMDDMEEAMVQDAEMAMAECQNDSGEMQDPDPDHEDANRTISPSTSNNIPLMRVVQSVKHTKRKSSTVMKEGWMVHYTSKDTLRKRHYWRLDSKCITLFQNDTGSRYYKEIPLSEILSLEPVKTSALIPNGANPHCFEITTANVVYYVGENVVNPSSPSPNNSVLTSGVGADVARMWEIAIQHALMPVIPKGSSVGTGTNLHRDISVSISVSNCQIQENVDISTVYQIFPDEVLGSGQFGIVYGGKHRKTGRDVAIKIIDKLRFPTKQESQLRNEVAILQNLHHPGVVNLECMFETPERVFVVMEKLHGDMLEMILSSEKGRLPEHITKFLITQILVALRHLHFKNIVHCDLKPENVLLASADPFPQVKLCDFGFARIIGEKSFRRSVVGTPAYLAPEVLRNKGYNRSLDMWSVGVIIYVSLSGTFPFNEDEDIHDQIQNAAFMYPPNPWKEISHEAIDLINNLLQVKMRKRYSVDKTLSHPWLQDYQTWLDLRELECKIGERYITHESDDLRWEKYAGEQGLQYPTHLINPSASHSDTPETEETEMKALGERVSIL

[6] = target: Dual specificity tyrosine-phosphorylation-regulated kinase 2 (Homo sapiens) (UniProt Q92630); test: Inhibition of recombinant human N-terminal GST-tagged DYRK2 (3 to 528 residues) expressed in Escherichia coli assessed as remaining activity at 1 uM using KKISGRLSPIMTEQ as substrate incubated for 30 mins in presence of [gamma-33P]ATP by filter binding method relative to control
How it was run: (§1)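 Run robotically for 30 min at 21 °C under linear conditions. Compound at 1 or 10 µM. Percentage activity remaining versus control without compound, triplicate mean ± S.D.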

mTORC1 (Homo sapiens) [7] = target: T1, mTORC1 (Homo sapiens); conditions: HEK293, dose 30-1000 nM, time 30.0 min
[8] = target: Serine/threonine-protein kinase Nek6 (Homo sapiens) (UniProt Q9HC98); test: Inhibition of recombinant human His6-tagged NEK6 (8 to 313 residues) expressed in baculovirus infected Sf21 cells assessed as remaining activity at 10 uM using FLAKSFGSPNRAYKK as substrate incubated for 30 mins in presence of [gamma-33P]ATP by filter binding method relative to control; how it was run: as §1
Sequence of Serine/threonine-protein kinase Nek6 (Homo sapiens) (Q9HC98 whole entry, the tested form may be a part): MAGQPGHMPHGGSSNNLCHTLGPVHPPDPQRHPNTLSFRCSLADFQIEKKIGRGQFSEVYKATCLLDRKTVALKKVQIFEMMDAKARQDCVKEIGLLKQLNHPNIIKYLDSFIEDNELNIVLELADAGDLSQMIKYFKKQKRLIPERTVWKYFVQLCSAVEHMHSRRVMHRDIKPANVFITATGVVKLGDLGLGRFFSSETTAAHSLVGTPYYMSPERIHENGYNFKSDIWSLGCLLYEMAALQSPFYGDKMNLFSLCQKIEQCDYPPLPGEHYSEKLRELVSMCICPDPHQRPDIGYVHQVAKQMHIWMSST

mTORC2 (Homo sapiens) = mTORC2 (Homo sapiens) (UniProt P42345+Q6R327+Q9BVC4+Q9BPZ7); conditions: HEK293, dose 30-1000 nM, time 30.0 min
[9] = target: MAP kinase-interacting serine/threonine-protein kinase 2 (Homo sapiens) (UniProt Q9HBH9); test: Inhibition of recombinant human N-terminal GST/C-terminal His6-tagged MNK2alpha (2 to 465 residues) expressed in Escherichia coli assessed as remaining activity at 1 uM using eIF4E as substrate incubated for 30 mins in presence of [gamma-33P]ATP by filter binding method relative to control
Sequence of MAP kinase-interacting serine/threonine-protein kinase 2 (Homo sapiens) (Q9HBH9 whole entry, looked up, the tested form may be a part): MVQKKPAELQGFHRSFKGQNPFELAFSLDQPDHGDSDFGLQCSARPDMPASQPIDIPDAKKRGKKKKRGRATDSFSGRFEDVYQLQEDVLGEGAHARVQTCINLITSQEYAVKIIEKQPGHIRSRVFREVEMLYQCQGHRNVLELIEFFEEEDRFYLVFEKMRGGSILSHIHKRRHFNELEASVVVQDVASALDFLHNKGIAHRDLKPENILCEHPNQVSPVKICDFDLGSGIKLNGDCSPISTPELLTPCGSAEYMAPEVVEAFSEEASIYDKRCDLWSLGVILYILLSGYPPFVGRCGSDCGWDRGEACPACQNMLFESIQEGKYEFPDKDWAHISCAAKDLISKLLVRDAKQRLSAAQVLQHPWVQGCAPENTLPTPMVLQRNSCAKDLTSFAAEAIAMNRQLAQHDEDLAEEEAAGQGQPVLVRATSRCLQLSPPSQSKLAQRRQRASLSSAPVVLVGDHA

MEF = test: Inhibition of mTORC2 in serum starved mLST8 knockout MEF cells assessed as reduction IGF1-stimulated AKT phosphorylation at Thr308 residue at 100 to 1000 nM incubated for 20 mins by immunoblot analysis; format: cell-based; conditions: Mus musculus, dose 100-1000 nM
How it was run: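 Serum withdrawn 16 h. Inhibitor or vehicle given 30 min before stimulation with 50 ng/ml IGF-1 for 20 min. Lysed in Tris lysis buffer and immunoblotted for Akt Thr308 phosphorylation with ECL detection. Applies to HEK-293 and to wild-type, Rictor, Sin1 or mLST8 knockout MEFs. Three independent experiments.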

[10] = target: Ephrin type-A receptor 2 (Homo sapiens) (UniProt P29317); test: Inhibition of recombinant human N-terminal GST-tagged EPHA2 (591 to 976 residues) expressed in Escherichia coli assessed as remaining activity at 10 uM using Poly (Glu,Tyr) as substrate incubated for 30 mins in presence of [gamma-33P]ATP by filter binding method relative to control; how it was run: as §1
Sequence of Ephrin type-A receptor 2 (Homo sapiens) (P29317 whole entry, the tested form may be a part): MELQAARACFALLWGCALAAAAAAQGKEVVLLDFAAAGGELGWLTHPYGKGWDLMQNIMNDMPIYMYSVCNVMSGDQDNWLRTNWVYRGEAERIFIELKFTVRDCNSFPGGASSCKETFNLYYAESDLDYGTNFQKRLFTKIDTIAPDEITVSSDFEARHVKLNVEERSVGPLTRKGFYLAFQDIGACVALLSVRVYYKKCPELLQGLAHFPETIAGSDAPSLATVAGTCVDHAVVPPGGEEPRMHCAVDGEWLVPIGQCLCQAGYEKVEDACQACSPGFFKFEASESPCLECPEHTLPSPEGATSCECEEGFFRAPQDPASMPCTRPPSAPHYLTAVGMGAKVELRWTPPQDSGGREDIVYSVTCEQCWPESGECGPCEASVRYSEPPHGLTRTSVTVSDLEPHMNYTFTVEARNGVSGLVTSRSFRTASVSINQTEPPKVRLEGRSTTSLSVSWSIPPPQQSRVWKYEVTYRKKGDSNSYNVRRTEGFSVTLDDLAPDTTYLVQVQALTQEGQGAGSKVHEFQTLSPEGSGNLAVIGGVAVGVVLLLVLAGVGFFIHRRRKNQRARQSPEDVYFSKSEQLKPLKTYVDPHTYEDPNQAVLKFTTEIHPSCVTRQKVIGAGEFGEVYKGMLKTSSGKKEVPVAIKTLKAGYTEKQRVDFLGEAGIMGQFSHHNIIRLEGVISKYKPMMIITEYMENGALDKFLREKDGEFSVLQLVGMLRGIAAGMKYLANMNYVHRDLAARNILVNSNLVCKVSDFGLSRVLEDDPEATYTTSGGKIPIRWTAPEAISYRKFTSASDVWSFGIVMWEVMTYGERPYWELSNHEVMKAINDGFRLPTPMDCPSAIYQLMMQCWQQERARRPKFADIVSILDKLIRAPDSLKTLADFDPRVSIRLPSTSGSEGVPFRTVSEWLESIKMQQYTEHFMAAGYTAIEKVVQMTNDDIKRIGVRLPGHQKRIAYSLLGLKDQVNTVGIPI

[11] = target: Serine/threonine-protein kinase mTOR (Mus musculus) (UniProt Q9JLN9); test: Inhibition of mTOR in MEF cells assessed as reduction in 4E-BP1 phosphorylation at S65 residues at 1 uM incubated for 30 mins by immunoblot analysis; format: cell-based
How it was run: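 HEK-293 cells or MEFs cultured in 10% serum and treated 30 min with inhibitor. Lysed in Tris lysis buffer. Lysates immunoblotted for 4E-BP1 phosphorylated at Thr37/Thr46 and Ser65, with mobility shift noted. Three experiments.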

[12] = target: Mitogen-activated protein kinase; ERK1/ERK2 (Homo sapiens) (UniProt P27361+P28482); test: Inhibition of ERK1/2 in serum starved/PMA-stimulated HEK293 cells assessed as reduction in RSK phosphorylation at T573 residues at 1 uM incubated for 30 mins by immunoblot analysis; format: cell-based
[13] = target: Mitogen-activated protein kinase 12 (Homo sapiens) (UniProt P53778); test: Inhibition of recombinant human N-terminal GST-tagged P38gamma (1 to 367 residues) expressed in Escherichia coli assessed as remaining activity at 10 uM using MBP as substrate incubated for 30 mins in presence of [gamma-33P]ATP by filter binding method relative to control
Sequence of Mitogen-activated protein kinase 12 (Homo sapiens) (P53778 whole entry, the tested form may be a part): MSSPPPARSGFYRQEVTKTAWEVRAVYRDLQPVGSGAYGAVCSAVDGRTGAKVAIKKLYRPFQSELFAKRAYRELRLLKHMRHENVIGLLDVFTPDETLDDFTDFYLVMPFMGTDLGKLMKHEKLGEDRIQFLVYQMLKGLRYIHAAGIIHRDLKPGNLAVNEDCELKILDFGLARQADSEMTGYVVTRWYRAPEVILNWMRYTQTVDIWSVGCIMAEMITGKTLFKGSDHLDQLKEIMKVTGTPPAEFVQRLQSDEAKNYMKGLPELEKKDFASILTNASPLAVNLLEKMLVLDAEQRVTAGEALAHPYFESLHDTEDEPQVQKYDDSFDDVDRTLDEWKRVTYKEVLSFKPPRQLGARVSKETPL
How it was run: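 Radiometric kinase panel run robotically at room temperature (21 °C) for 30 min, linear in time and enzyme. […] Activity is expressed as percent of control without compound, from triplicate determinations ± S.D.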

[14] = target: Serine/threonine-protein kinase PAK 5 (Homo sapiens) (UniProt Q9P286); test: Inhibition of recombinant human N-terminal GST-tagged PAK5 (2 to 719 residues) expressed in Escherichia coli assessed as remaining activity at 1 uM using RRRLSFAEPG as substrate incubated for 30 mins in presence of [gamma-33P]ATP by filter binding method relative to control
Sequence of Serine/threonine-protein kinase PAK 5 (Homo sapiens) (Q9P286 whole entry, looked up, the tested form may be a part): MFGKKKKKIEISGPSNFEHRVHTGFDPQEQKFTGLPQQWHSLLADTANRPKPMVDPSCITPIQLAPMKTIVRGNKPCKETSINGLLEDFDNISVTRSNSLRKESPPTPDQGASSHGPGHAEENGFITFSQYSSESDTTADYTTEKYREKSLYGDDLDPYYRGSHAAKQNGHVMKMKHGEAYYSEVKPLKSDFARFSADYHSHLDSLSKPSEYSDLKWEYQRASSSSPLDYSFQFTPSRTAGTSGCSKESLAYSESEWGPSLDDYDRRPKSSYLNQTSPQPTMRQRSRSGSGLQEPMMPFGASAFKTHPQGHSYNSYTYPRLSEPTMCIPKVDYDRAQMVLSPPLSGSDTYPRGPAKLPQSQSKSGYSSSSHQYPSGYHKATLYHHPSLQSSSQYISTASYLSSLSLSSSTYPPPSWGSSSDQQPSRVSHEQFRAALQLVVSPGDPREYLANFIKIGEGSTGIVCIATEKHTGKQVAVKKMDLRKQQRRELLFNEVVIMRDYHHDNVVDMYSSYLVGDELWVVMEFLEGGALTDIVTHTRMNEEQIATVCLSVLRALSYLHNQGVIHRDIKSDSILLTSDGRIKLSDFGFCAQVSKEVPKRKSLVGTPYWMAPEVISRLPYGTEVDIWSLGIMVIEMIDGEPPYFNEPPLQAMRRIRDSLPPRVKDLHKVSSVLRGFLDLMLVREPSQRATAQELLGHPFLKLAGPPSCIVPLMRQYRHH
How it was run: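 Panel assays were run for 30 min at 21 °C, within the linear range for time and enzyme. […] Results are percent activity remaining relative to compound-free control, averaged from triplicate ± S.D.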

## COc1ccc(-c2ccc3c(N4CCOCC4)nc(N4C[C@@H](C)O[C@@H](C)C4)nc3n2)cc1CO [Ku-0063794]
[1]
  Activity: 86%
[2]
  inhibition: 55%
[3]
  Activity: 94%
mTORC1 (Homo sapiens) [4]
  inhibition: 90%
[5]
  Activity: 80%
[6]
  Activity: 92%
mTORC1 (Homo sapiens) [7]
  inhibition: Dose-Dependent Effect
[8]
  Activity: 83%
mTORC2 (Homo sapiens)
  inhibition: Dose-Dependent Effect
[9]
  Activity: 87%
MEF
  inhibition: Active
[10]
  Activity: 96%
[11]
  inhibition: Active
[12]
  inhibition: inactive
[13]
  Activity: 91%
[14]
  Activity: 101%
